Measured values from ChEMBL document CHEMBL4354837 (J Med Chem, 2020).
The source made the active and inactive calls. The rule behind the calls is not given here. Square brackets hold non-standard residues; d marks the D form. Peptide text beside a SMILES is read from it. Dap = NC[C@H](N)C(=O)O

Assays:
Melanocortin receptor 4 [1] = molecular target: T1, Melanocortin receptor 4 (Homo sapiens, UniProt P32245); test: Inverse agonist activity at human melanocortin receptor 4 expressed in HEK293 cells assessed as inhibition of basal cAMP accumulation incubated for 2 hrs by cAMP Alpha-screen assay; assay type: functional, cell-based
Method in brief: (§1)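 AlphaScreen cAMP assay in stably transfected HEK293 cells, with 10,000 cells/well in IBMX-containing HBSS/HEPES buffer pH 7.4. Peptide alone, up to 100 μM, 2 h at room temperature in the dark, then 2 h lysis/detection. Inverse agonism taken as percent decrease of cAMP from basal, relative to maximal NDP-MSH signal, at 100 μM. Duplicates, three independent experiments.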

[2] = molecular target: Melanocyte-stimulating hormone receptor (Mus musculus) (UniProt Q01727); test: Agonist activity at mouse melanocortin receptor 1 expressed in HEK293 cells assessed as stimulation of cAMP accumulation at 100 uM incubated for 2 hrs by cAMP Alpha-screen assay relative to control; assay type: functional, cell-based
Melanocortin receptor 3 [3] = molecular target: T2, Melanocortin receptor 3 (Mus musculus, UniProt P33033); test: Agonist activity at mouse melanocortin receptor 3 expressed in HEK293 cells assessed as stimulation of cAMP accumulation incubated for 2 hrs by cAMP Alpha-screen assay; assay type: functional, cell-based
Melanocortin receptor 4 [4] = molecular target: T3, Melanocortin receptor 4 (Mus musculus, UniProt P56450); test: Agonist activity at mouse melanocortin receptor 4 expressed in HEK293 cells assessed as stimulation of cAMP accumulation incubated for 2 hrs by cAMP Alpha-screen assay; assay type: functional, cell-based
Melanocortin receptor 5 [5] = molecular target: T4, Melanocortin receptor 5 (Mus musculus, UniProt P41149); test: Agonist activity at mouse melanocortin receptor 5 expressed in HEK293 cells assessed as stimulation of cAMP accumulation incubated for 2 hrs by cAMP Alpha-screen assay; assay type: functional, cell-based
[6] = molecular target: Melanocyte-stimulating hormone receptor (Mus musculus) (UniProt Q01727); test: Ratio of IC50 for MDE6-82-1c to IC50 for test compound for displacement of [125I]-NDP-MSH from mouse melanocortin receptor 1 […] incubated for 1 hr by automatic gamma counting method
[7] = molecular target: Melanocortin receptor 3 (Mus musculus) (UniProt P33033); test: Ratio of IC50 for MDE6-82-1c to IC50 for test compound for displacement of [125I]-NDP-MSH from mouse melanocortin receptor 3 expressed in HEK293 cell mebranes incubated for 1 hr by automatic gamma counting method
Method in brief: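 Whole stably transfected HEK293 cells (>90% confluent) incubated 1 h at 37°C, 5% CO2, in DMEM with 0.1% BSA. […] Cells washed, lysed with NaOH/Triton X-100, and counted by gamma counter. Specific binding normalized to nonradioactive NDP-MSH. IC50 from duplicates in two experiments (mean ± SD). Fold difference taken against the Dap-containing parent control.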

[8] = molecular target: Melanocortin receptor 4 (Mus musculus) (UniProt P56450); test: Ratio of IC50 for MDE6-82-1c to IC50 for test compound for displacement of [125I]-NDP-MSH from mouse melanocortin receptor 4 […] incubated for 1 hr by automatic gamma counting method
[9] = molecular target: Melanocortin receptor 5 (Mus musculus) (UniProt P41149); test: Ratio of IC50 for MDE6-82-1c to IC50 for test compound for displacement of [125I]-NDP-MSH from mouse melanocortin receptor 5 […] incubated for 1 hr by automatic gamma counting method
Melanocortin receptor 4 [10] = molecular target: T1, Melanocortin receptor 4; test: Ratio of IC50 for MDE6-82-1c to IC50 for test compound for displacement of [125I]-NDP-MSH from human melanocortin receptor 4 […] incubated for 1 hr by automatic gamma counting method; assay type: cell membranes
Melanocortin receptor 3 [11] = molecular target: T2, Melanocortin receptor 3; test: Antagonist activity at mouse melanocortin receptor 3 expressed in HEK293 cells assessed as inhibition of NDP-MSH-induced cAMP accumulation incubated for 2 hrs by cAMP Alpha-screen assay based Schild analysis; assay type: functional, cell-based; conditions: read-out: pA2 (converted)
Method in brief: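 NDP-MSH (10−6 to 10−12) plus antagonist at 10,000, 5,000, 1,000 and 500 nM, 2 h dark at room temperature. AlphaScreen cAMP read after lysis/bead step 2 h. Schild pA2; duplicates, at least three independent experiments.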

[12] = molecular target: Melanocyte-stimulating hormone receptor (Mus musculus, UniProt Q01727); test: Displacement of [125I]-NDP-MSH from mouse melanocortin receptor 1 expressed in HEK293 cell mebranes incubated for 1 hr by automatic gamma counting method; assay type: cell-based
Method in brief: (§2)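 Cells washed, lysed 10 min with 0.1 M NaOH/1% Triton X-100, then gamma-counted. Specific binding defined with unlabelled NDP-MSH and normalized to it. Duplicate wells, two experiments. IC50 by non-linear fit. Fold difference taken relative to the Asn-parent macrocycle control.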

Melanocortin receptor 3 [13] = molecular target: T2, Melanocortin receptor 3; test: Displacement of [125I]-NDP-MSH from mouse melanocortin receptor 3 expressed in HEK293 cell mebranes incubated for 1 hr by automatic gamma counting method; assay type: cell-based
[14] = molecular target: Melanocortin receptor 4 (Mus musculus) (UniProt P56450); test: Ratio of IC50 for MDE6-82-3c to IC50 for test compound for displacement of [125I]-NDP-MSH from mouse melanocortin receptor 4 expressed in HEK293 cell mebranes incubated for 1 hr by automatic gamma counting method; method in brief: as §2
Melanocortin receptor 5 [15] = molecular target: T4, Melanocortin receptor 5; test: Displacement of [125I]-NDP-MSH from mouse melanocortin receptor 5 expressed in HEK293 cell mebranes incubated for 1 hr by automatic gamma counting method; assay type: cell-based
Melanocortin receptor 4 [16] = molecular target: T1, Melanocortin receptor 4; test: Ratio of IC50 for MDE6-82-3c to IC50 for test compound for displacement of [125I]-NDP-MSH from human melanocortin receptor 4 expressed in HEK293 cell membranes incubated for 1 hr by automatic gamma counting method; method in brief: as §2
[17] = molecular target: Melanocortin receptor 3 (Mus musculus) (UniProt P33033); test: Agonist activity at mouse melanocortin receptor 3 expressed in HEK293 cells assessed as stimulation of cAMP accumulation at 100 uM incubated for 2 hrs by cAMP Alpha-screen assay relative to control; assay type: functional, cell-based
[18] = molecular target: Melanocortin receptor 4 (Mus musculus) (UniProt P56450); test: Agonist activity at mouse melanocortin receptor 4 expressed in HEK293 cells assessed as stimulation of cAMP accumulation at 100 uM incubated for 2 hrs by cAMP Alpha-screen assay relative to control; assay type: functional, cell-based
Melanocortin receptor 4 [19] = molecular target: T1, Melanocortin receptor 4; test: Antagonist activity at human melanocortin receptor 4 expressed in HEK293 cells assessed as inhibition of NDP-MSH-induced cAMP accumulation incubated for 2 hrs by cAMP Alpha-screen assay based Schild analysis; assay type: functional, cell-based; conditions: read-out: pA2 (converted)
Melanocortin receptor 4 [20] = molecular target: T3, Melanocortin receptor 4; test: Antagonist activity at mouse melanocortin receptor 4 expressed in HEK293 cells assessed as inhibition of NDP-MSH-induced cAMP accumulation incubated for 2 hrs by cAMP Alpha-screen assay based Schild analysis; assay type: functional, cell-based; conditions: read-out: pA2 (converted)
[21] = molecular target: Melanocortin receptor 5 (Mus musculus) (UniProt P41149); test: Inverse agonist activity at mouse melanocortin receptor 5 expressed in HEK293 cells assessed as inhibition of basal cAMP accumulation incubated for 2 hrs by cAMP Alpha-screen assay relative to control; assay type: functional, cell-based; conditions: concentration not given here; method in brief: as §1

T4 sequence (P41149 whole entry): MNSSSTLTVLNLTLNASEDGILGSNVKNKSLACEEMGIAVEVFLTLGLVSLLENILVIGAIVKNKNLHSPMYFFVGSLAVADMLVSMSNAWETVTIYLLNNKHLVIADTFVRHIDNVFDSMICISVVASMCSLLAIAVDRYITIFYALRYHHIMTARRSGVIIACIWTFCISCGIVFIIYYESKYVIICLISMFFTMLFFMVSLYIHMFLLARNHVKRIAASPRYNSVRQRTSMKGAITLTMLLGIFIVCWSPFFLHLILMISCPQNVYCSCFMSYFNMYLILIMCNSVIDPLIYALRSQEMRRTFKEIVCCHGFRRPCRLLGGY
T1 sequence (P32245 whole entry): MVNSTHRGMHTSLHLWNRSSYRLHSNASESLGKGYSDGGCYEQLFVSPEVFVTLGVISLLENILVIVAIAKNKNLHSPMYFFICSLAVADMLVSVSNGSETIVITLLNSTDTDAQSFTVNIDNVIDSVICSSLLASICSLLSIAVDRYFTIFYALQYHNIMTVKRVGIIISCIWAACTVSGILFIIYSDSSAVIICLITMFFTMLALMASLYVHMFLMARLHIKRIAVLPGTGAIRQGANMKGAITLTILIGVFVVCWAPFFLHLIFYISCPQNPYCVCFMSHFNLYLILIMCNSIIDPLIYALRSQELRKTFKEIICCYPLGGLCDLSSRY
T2 sequence (P33033 whole entry): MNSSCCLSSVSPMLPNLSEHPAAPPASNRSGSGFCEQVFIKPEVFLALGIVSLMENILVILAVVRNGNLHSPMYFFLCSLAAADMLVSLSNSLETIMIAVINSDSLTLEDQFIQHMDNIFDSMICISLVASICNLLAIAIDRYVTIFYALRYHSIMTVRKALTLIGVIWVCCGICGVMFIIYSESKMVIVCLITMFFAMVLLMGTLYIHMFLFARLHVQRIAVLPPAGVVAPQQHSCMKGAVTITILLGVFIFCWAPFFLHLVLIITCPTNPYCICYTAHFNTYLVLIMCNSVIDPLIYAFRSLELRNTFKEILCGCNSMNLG
Melanocortin receptor 3 (Mus musculus), sequence (P33033 whole entry): as above
Melanocyte-stimulating hormone receptor (Mus musculus), sequence (Q01727 whole entry, looked up): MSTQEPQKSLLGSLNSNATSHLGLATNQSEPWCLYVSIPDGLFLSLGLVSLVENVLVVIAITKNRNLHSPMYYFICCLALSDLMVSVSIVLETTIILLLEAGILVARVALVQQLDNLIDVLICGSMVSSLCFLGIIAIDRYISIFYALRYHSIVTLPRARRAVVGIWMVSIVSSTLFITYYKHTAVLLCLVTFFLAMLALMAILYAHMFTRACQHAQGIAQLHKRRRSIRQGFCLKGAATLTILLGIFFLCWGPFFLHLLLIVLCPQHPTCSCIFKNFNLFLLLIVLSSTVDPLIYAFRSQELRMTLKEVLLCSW
T3 sequence (P56450 whole entry): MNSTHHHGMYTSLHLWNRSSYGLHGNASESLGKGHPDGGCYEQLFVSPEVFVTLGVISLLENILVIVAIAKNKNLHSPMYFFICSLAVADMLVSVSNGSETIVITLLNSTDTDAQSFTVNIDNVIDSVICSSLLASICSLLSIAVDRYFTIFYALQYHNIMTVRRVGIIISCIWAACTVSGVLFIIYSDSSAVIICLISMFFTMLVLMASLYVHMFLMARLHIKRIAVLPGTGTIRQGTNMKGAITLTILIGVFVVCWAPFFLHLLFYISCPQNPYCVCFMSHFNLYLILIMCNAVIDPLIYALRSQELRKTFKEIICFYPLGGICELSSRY
Melanocortin receptor 4 (Mus musculus), sequence (P56450 whole entry): as above
Melanocortin receptor 5 (Mus musculus), sequence (P41149 whole entry): as the sequence (P41149 whole entry) above
Melanocyte-stimulating hormone receptor, sequence (Q01727 whole entry): as the sequence (Q01727 whole entry, looked up) above

Row | SMILES | Activity (Melanocortin receptor 4 [1]) | Activity [2] [%] | EC50 (Melanocortin receptor 3 [3]) [µM] | EC50 (Melanocortin receptor 4 [4]) [µM] | EC50 (Melanocortin receptor 5 [5]) [µM] | Ratio IC50 [6] | Ratio IC50 [7] | Ratio IC50 [8] | Ratio IC50 (Melanocortin receptor 4 [10]) | Kb (Melanocortin receptor 3 [11]) [µM] | IC50 (Melanocortin receptor 5 [15]) [µM] | Activity [17] [%] | Activity [18] [%] | further results
1 | C[C@@H]1NC(=O)[C@H](CC(N)=O)NC(=O)[C@H](Cc2ccccc2)NC(=O)[C@H](Cc2ccccc2)NC(=O)[C@H](Cc2c[nH]cn2)NC(=O)[C@@H]2CCCN2C(=O)[C@H]2CCCN2C(=O)[C@H](Cc2ccccc2)NC1=O | Active | 23 | > 100 | > 100 | > 100 |  |  |  |  | > 10 | > 100 |  |  | IC50 [12]: > 100 µM; IC50 (Melanocortin receptor 3 [13]): > 100 µM; Ratio IC50 [14]: 300; Ratio IC50 (Melanocortin receptor 4 [16]): 300
2 | C[C@@H]1NC(=O)[C@H](CN)NC(=O)[C@H](Cc2ccccc2)NC(=O)[C@H](Cc2ccccc2)NC(=O)[C@H](CS)NC(=O)[C@@H]2CCCN2C(=O)[C@H]2CCCN2C(=O)[C@H](Cc2ccccc2)NC1=O (cyclo(PCFF[Dap]AF[dP])) | inactive |  |  |  | > 100 | 6 | 15 | 5200 | 2100 | > 10 | > 100 | 29 | 42 | Kb (Melanocortin receptor 4 [19]): > 10 µM; Kb (Melanocortin receptor 4 [20]): > 10 µM

Now from value to molecule, other results behind:

Row | Activity (Melanocortin receptor 4 [1]) | Activity [2] [%] | SMILES | EC50 (Melanocortin receptor 3 [3]) [µM] | EC50 (Melanocortin receptor 4 [4]) [µM] | EC50 (Melanocortin receptor 5 [5]) [µM] | Ratio IC50 [6] | Ratio IC50 [7] | Ratio IC50 [8] | Ratio IC50 (Melanocortin receptor 4 [10]) | Kb (Melanocortin receptor 3 [11]) [µM] | IC50 (Melanocortin receptor 5 [15]) [µM] | Activity [17] [%] | Activity [18] [%] | further results
3 | Active | 48 | C[C@@H]1NC(=O)[C@H](CN)NC(=O)[C@H](Cc2ccccc2)NC(=O)[C@H](Cc2ccc(O)cc2)NC(=O)[C@H](CCCNC(=N)N)NC(=O)[C@@H]2CCCN2C(=O)[C@H]2CCCN2C(=O)[C@H](Cc2ccccc2)NC1=O (cyclo(RYF[Dap]AF[dP]P)) | > 100 | > 100 | > 100 | 4 | 9 | 70 | 100 |  |  |  |  | Ratio IC50 [9]: 20
4 | Active | 79 | CC(C)[C@@H]1NC(=O)[C@H](CN)NC(=O)[C@H](Cc2ccccc2)NC(=O)[C@H](Cc2ccccc2)NC(=O)[C@H](CCCNC(=N)N)NC(=O)[C@@H]2CCCN2C(=O)[C@H]2CCCN2C(=O)[C@H](Cc2ccccc2)NC1=O |  |  | > 100 |  |  |  |  |  |  | 27 | 37 | 
5 | Active |  | C[C@@H]1NC(=O)[C@H](CN)NC(=O)[C@H](Cc2ccccc2)NC(=O)[C@H](Cc2ccccc2)NC(=O)[C@H](CCCNC(=N)N)NC(=O)[C@@H]2CCCN2C(=O)[C@H]2CCCN2C(=O)[C@H](Cc2ccccc2)NC1=O |  |  |  |  |  |  |  |  |  |  |  | inhibition [21]: 15%
